In PMC2193166 (The Journal of Experimental Medicine, 2000):
No end group written: not given here. *: point of attachment. 125I = [125I]*

Key:
ALXR = molecular target: T1, ALXR (Homo sapiens, UniProt P25090); details: cited from earlier work
T1 sequence (P25090 1-351): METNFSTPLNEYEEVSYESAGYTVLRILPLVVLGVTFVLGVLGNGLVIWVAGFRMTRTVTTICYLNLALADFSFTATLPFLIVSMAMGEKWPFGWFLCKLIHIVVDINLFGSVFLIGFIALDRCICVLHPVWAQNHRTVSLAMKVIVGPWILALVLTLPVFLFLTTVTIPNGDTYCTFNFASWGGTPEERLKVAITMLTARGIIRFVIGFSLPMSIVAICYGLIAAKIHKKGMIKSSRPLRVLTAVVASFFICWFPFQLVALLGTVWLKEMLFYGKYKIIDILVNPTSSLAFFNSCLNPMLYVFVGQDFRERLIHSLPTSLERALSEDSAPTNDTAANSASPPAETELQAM

human PMNs = experiment: Human PMN chemotaxis, 48-well microchamber; type: cell-based
Outline: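 Freshly isolated human PMNs were preincubated with vehicle or test compound (10 nM) for 30 min at 37°C and loaded at 5 × 10^4/well into the upper wells of a 48-well chamber fitted with an uncoated 5-μm polycarbonate membrane. The lower wells held peptide (1 nM), test compound, or vehicle (RPMI, 0.1% ethanol). After 60 min at 37°C, migrated cells were Diff-Quik stained and counted by light microscopy. Migration index was chemoattractant over vehicle; three donors.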

PMNs = experiment: Direct binding of ^125I-labeled MHC binding peptide with PMNs; parameters: species or system human; details: n = 3, data not shown
B/A254 = B/A254 (Homo sapiens, UniProt P25090+Q15722); experiment: ^3H-LTB4 binding, B/A254-transfected HEK293 cells

Compound: serum amyloid protein A [SAA]
- concentration required to evoke responses (ALXR): micromolar

Compound: ^125I-labeled peptide: MHC binding peptide iodinated at the Tyr residue (MY(125I)FINILTL)
- PMN chemotaxis (in words) (human PMNs): did not promote PMN chemotaxis
- specific binding to PMNs (PMNs): nor did it show specific binding

Compound: CCCCC/C=C\C[C@@H](O)/C=C/C=C\C=C\[C@@H](O)CCCC(=O)O [^3H-LTB4, [5,6,8,9,11,12, 14,15-^3H]-LTB4]
- specific ^3H-LTB4 binding (in words) (B/A254): failed to specifically bind
